38 sequences from the array DNA melting data of Ke et al. (doi:10.1101/2024.01.08.574731) can be followed below.

Series [1] can be described thus: folding enthalpy; higher = less favourable; fluorescence melt of hairpins on a sequencing array, two-state fit. The following applies: sodium 0.088 M. The method in brief: (§1)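 Cy3 signals were normalised both to pre-quench Cy3 and to control constructs. They came from library hairpins carrying annealed Cy3 and quencher oligos on a sequenced MiSeq flow cell, imaged in 50 mM Na-HEPES pH 8.0, 25 mM NaCl, in 2.5 °C steps up to 60 °C. Bootstrapped two-state fits gave melting temperature and folding enthalpy, and four replicates were combined by inverse variance. Fitted temperatures were then raised by 9.35 °C to match UV melts.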

The nature of series [2]: melting temperature; fluorescence melt of hairpins on a sequencing array, two-state fit, raised by 9.35 °C to match UV melts. Particulars: sodium 0.088 M. The method in brief:
as §1

For the sequence GCGTCTAGACGC ((((....)))), the folding enthalpy in series [1] is -31 kcal/mol. In addition, in series [2], the Tm came out at 58.6 °C.
On the same counts, the results for GCGTCTCGAAAGAGTCGC (((.(((....))).))) are -38.1 kcal/mol and 58.1 °C.
With GCGTCTCTACGC ((((....)))), the folding enthalpy in series [1] was -24.4 kcal/mol. Further, in series [2], the Tm turned out to be 52.9 °C.
As to GCGTCTGCACGC ((((....)))), in series [1], the folding enthalpy is -17.6 kcal/mol. The Tm in series [2] was 52.5 °C.
On the same counts, the results for GCGTCTGGAAACAGGTGC ((..(((....)))..)) are -28.3 kcal/mol and 41.8 °C.
Turning to GCGTCTTACGC ((((...)))), the folding enthalpy in series [1] is -21.1 kcal/mol. Also, the Tm in series [2] came to 62.5 °C.
For the sequence GCGTCTTGACGC ((((....)))), in series [1], the folding enthalpy was -34.4 kcal/mol. Moreover, in series [2], the Tm came out at 69.1 °C.
For the sequence GCGTGAACACGC ((((....)))), in series [1], the folding enthalpy is -20.9 kcal/mol. In addition, the Tm in series [2] amounted to 68 °C.
For the sequence GCGTGACGAAAGTCCCGC (((.(((....))).))), in series [1], the folding enthalpy is -21.9 kcal/mol. The Tm in series [2] turned out to be 59.8 °C.
On the same counts, the results for GCGTGACGAAAGTCCGC (((.(((....)))))) are -32.2 kcal/mol and 65 °C.
Take GCGTGAGAACGC ((((....)))): in series [1], the folding enthalpy is -18.9 kcal/mol. Moreover, the Tm in series [2] was found to be 64.2 °C.
For GCGTGAGCACGC ((((....)))), the folding enthalpy in series [1] was -12.7 kcal/mol. Besides, in series [2], the Tm worked out at 62.6 °C.
With GCGTGATAACGC ((((....)))), the folding enthalpy in series [1] is -26.9 kcal/mol. Besides, the Tm in series [2] came to 69.3 °C.
As to GCGTGATCACGC ((((....)))), the folding enthalpy in series [1] is -35.6 kcal/mol. Moreover, the Tm in series [2] stood at 59.1 °C.
Regarding GCGTGATTACGC ((((....)))), the folding enthalpy in series [1] was -22.2 kcal/mol. For the same sequence, in series [2], the Tm stood at 52.5 °C.
As to GCGTGCCACGC ((((...)))), the folding enthalpy in series [1] was -21.3 kcal/mol. The Tm in series [2] was determined as 57.9 °C.
Regarding GCGTGCCCGAAAGGGCGC (((..(((....)))))), the folding enthalpy in series [1] is -7.85 kcal/mol. Besides, the Tm in series [2] stood at 55.5 °C.
On to GCGTGCCGAAAGGCCCGC (((.(((....))).))), for which the folding enthalpy in series [1] is -21.6 kcal/mol. The Tm in series [2] worked out at 68.9 °C.
Turning to GCGTGCCGACGC ((((....)))), in series [1], the folding enthalpy is -19.3 kcal/mol. Moreover, in series [2], the Tm came out at 60.1 °C.
On the same counts, the results for GCGTGCGAAAGCAAACGC ((((((....)))..))) are -29.6 kcal/mol and 60.2 °C.
As to GCGTGCGAAAGCATCGC ((((((....))).))), in series [1], the folding enthalpy is -30.9 kcal/mol. In addition, the Tm in series [2] amounted to 67.2 °C.
Consider GCGTGGAGACGC ((((....)))), for which the folding enthalpy in series [1] was -18.2 kcal/mol. In addition, the Tm in series [2] was 55.6 °C.
On the same counts, the results for GCGTGGCGAAAGCAGCGC (((..((....))..))) are -33.8 kcal/mol and 67.9 °C.
With GCGTGGCGAAAGCCCAGC ((..(((....)))..)), the folding enthalpy in series [1] was -18.3 kcal/mol. Further, the Tm in series [2] was found to be 56.2 °C.
On the same counts, the results for GCGTGGCGAAAGCCGAGC ((..(((....)))..)) are -25.8 kcal/mol and 66.4 °C.
For the sequence GCGTGGCGAAAGCCGTGC ((..(((....)))..)), the folding enthalpy in series [1] was -19.2 kcal/mol. For the same sequence, in series [2], the Tm came out at 57.4 °C.
As for GCGTGGCGAAAGCGATGC ((.(.((....)).).)), the folding enthalpy in series [1] was -25.3 kcal/mol. The Tm in series [2] is 55.7 °C.
For the sequence GCGTGGGCGAAAGCCCGC (((..(((....)))))), in series [1], the folding enthalpy was -9.77 kcal/mol. For the same sequence, the Tm in series [2] was found to be 57.7 °C.
As for GCGTGGGGAAACCCACAC (.(((((....))))).), the folding enthalpy in series [1] is -11.6 kcal/mol. Also, the Tm in series [2] stood at 46.9 °C.
GCGTGGGGAAACCCGTGC ((..(((....)))..)): the folding enthalpy in series [1] was -26.1 kcal/mol. Further, the Tm in series [2] stood at 46.2 °C.
In the case of GCGTGGGGAAACCTACGC ((((.((....)).)))), in series [1], the folding enthalpy is -41.3 kcal/mol. Also, the Tm in series [2] stood at 58.7 °C.
Consider GCGTGGGGAAACTCACGC (((((.(....).))))), for which the folding enthalpy in series [1] is -42.9 kcal/mol. For the same sequence, the Tm in series [2] worked out at 61.4 °C.
On to GCGTGGGTACGC ((((....)))), for which, in series [1], the folding enthalpy is -23.9 kcal/mol. Further, in series [2], the Tm is 53.9 °C.
Take GCGTGTACACGC ((((....)))): the folding enthalpy in series [1] was -28.5 kcal/mol. The Tm in series [2] came to 67.6 °C.
On to GCGTGTCACGC ((((...)))), for which the folding enthalpy in series [1] was -31.1 kcal/mol. In addition, the Tm in series [2] worked out at 57.7 °C.
On the same counts, the results for GCGTGTGACGC ((((...)))) are -23.8 kcal/mol and 53.4 °C.
For GCGTGTGGAAACATGCGC (((..((....))..))), in that order: -35.2 kcal/mol and 60.9 °C.
Take GCGTGTGTACGC ((((....)))): in series [1], the folding enthalpy is -25.7 kcal/mol. Further, in series [2], the Tm came out at 53.3 °C.
